Laboratory results published in ChEMBL document CHEMBL1144581, “alpha-Amino acid derivatives as proton pump inhibitors and potent anti-ulcer agents” (2007).

Experiments:
Rattus norvegicus [1] = organism: Rattus norvegicus; test: Antisecretory activity in rat pylorus ligation-induced ulcer model determined by ratio of total acidity inhibition in drug treated to untreated control; type: functional
Method in brief: (§1)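 Sprague Dawley rats (130-150 g) fasted 24 h with water ad libitum; pylorus ligated through a midline incision under ether anesthesia. Dosing oral, 1 h before ligation. Gastric juice free and total acidity titrated against 0.01 N NaOH, with Topfer's reagent and phenolphthalein as indicators. Values expressed as ratio of percent inhibition, treated vs control group.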

Rattus norvegicus [2] = organism: Rattus norvegicus; test: Inhibition of gastric H+/K(+)-ATPase activity in Sprague-Dawley rat microsomal vesicles at 10 umol; type: microsomes; settings: Stomach, Microsome
Method in brief: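 Rat gastric microsomes were prepared by density gradient and differential centrifugation. The medium held 40 mM Tris-HCl pH 7.4, 2 mM MgCl2, 10 mM KCl (water for blank) and […] vesicular protein. Compound was preincubated 30 min at 37 °C. Tris-ATP at 0.3, 1.0 or 3 mM was then added for 20 min and stopped with chilled 10% TCA. Released Pi was read at 530 nm; % inhibition vs control.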

Rattus norvegicus [3] = organism: Rattus norvegicus; test: Antisecretory activity in rat pylorus ligation-induced ulcer model determined by ratio of free acidity inhibition in drug treated to untreated control; type: functional; method in brief: as §1

Row | SMILES | inhibition (Rattus norvegicus [2]) | Activity (Rattus norvegicus [1]) | Activity (Rattus norvegicus [3])
1 | CC(C)N1C(=O)CC[C@H]1C(=O)OC(C)(C)C | 52% | 0.69 | 0.72
2 | O=C1CC[C@@H](C(=O)O)N1 [PIDOLIC ACID] | 67% | 0.75 | 0.69
3 | CCOC(=O)N1CCC[C@H]1C(=O)OC | 68% | 0.64 | 0.59
4 | Cc1ccc(CN2C(=O)CC[C@H]2C(=O)OC(C)(C)C)cc1 | 79% | 0.52 | 0.48

Further lines, with some results ahead:

Row | inhibition (Rattus norvegicus [2]) | SMILES | Activity (Rattus norvegicus [1]) | Activity (Rattus norvegicus [3])
5 | 91% | COC(=O)[C@@H]1CCCN1C(=O)c1ccccc1 | 1.14 | 0.9
6 | 58% | O=C(O)[C@@H]1CCCN1C(=O)/C=C/c1ccccc1 | 0.76 | 0.65
7 | 52% | COC(=O)[C@@H]1CCCN1C(=O)Cc1ccc(OC)cc1 | 0.86 | 0.81
